Test results as given in ChEMBL document CHEMBL1123251, “N-(cyanomethyl)- and N-(2-methoxy-1-cyanoethyl)anthracyclines and related carboxyl derivatives” (J Med Chem, 1986).

How the values were obtained:
P388/ADR = assay: Compound was evaluated for the growth inhibition of P388/ADR cells.; assay type: functional, cell-based; conditions: Mus musculus
How it was run: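 P388/ADR, a P388 subline selected for anthracycline resistance, grown in culture and exposed to drug for 48 h. IC50 (μM) was taken for growth inhibition. Resistance index = IC50 in P388/ADR ÷ IC50 in parent P388/S cells.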

[1] = Percent recovery of compound at pH 2; assay type: ADME
How it was run: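 Drug stocks in CH3CN or EtOH were diluted 1:1 with phosphate buffer (pH 7), citrate buffer (pH 4) or 0.1 N HCl–KCl (pH 2). Solutions were held at 23 °C for 22 h, then aliquots were analysed by reversed-phase C18 HPLC eluted with 0.1 N NaH2PO4–CH3CN. Percent of drug recovered was reported.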

P388 [2] = assay: Compound was evaluated for the antitumor efficacy at optimal dose 0.012 mg/kg against leukemia P388 in mice on day 1,; assay type: functional, Mus musculus
[3] = Percent recovery of compound at pH 7; assay type: ADME
How it was run: (§1)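 Drug stock in CH₃CN or EtOH was diluted 1:1 with citrate buffer (pH 4) or phosphate buffer (pH 7) and held at 23 °C for 22 h. Remaining drug was measured by reversed-phase C18 (5 μm) HPLC, eluting with 0.1 N NaH₂PO₄–CH₃CN (70:30 or 66:34, depending on compound). Result is reported as % recovery.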

[4] = Compound was evaluated for the change in Tm of isolated helical DNA in solution.; assay type: ADME
How it was run: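 Thermal denaturation of calf thymus DNA (5.2×10⁻⁵ M, P) with drug at 5.2×10⁻⁶ M in 0.01 M phosphate buffer pH 7, 10⁻⁵ M EDTA, 5% Me2SO. ΔTm = Tm(DNA–drug complex) − Tm(DNA).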

[5] = Percent recovery of compound at pH 4; assay type: ADME; how it was run: as §1
L1210 [6] = assay: Compound was evaluated for the 50% inhibition of the incorporation of [3H]- thymidine in the DNA (inhibition of synthesis in leukemia L1210 cells); assay type: functional; conditions: Mus musculus, read-out: ED50 (the source's name)
L1210 [7] = assay: Compound was evaluated for the 50% inhibition of the incorporation of [3H]uridine in the RNA (inhibition of synthesis in leukemia L1210 cells); conditions: Mus musculus, read-out: ED50 (the source's name)
[8] = Partition coefficient in octanol-phosphate buffer at pH 7.4
P388/S [9] = assay: (§2) Compound was evaluated for the growth inhibition of P388/s cells.; assay type: functional, cell-based; conditions: Mus musculus
How it was run: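 Cultured P388 cells were exposed to drug for 48 h and the IC50 for growth inhibition determined.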

P388 [10] = assay: Compound was evaluated for the antitumor efficacy at optimal dose 8.0 mg/kg against leukemia P388 in mice on day q4d 5, 9, 13.,; assay type: functional, Mus musculus
P388 [11] = assay: Compound was evaluated for the antitumor efficacy at optimal dose 3.1 mg/kg against leukemia P388 in mice on day 1,; assay type: functional, Mus musculus
P388/S [12] = assay: as §2; assay type: functional, cell-based; conditions: Mus musculus; remark: listed apart in the source
How it was run: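 Growth inhibition of P388/S cells (the standard screening P388 line) in culture after 48-h drug exposure; IC50 reported in μM.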

P388 [13] = assay: Compound was evaluated for the antitumor efficacy at optimal dose 7.5 mg/kg against leukemia P388 in mice on day 1,; assay type: functional, Mus musculus

**Q.** For COc1cccc2c1C(=O)c1c(O)c3c(c(O)c1C2=O)C[C@@](O)(C(=O)CO)C[C@@H]3OC1CC(N2CCOCC2C#N)C(O)C(C)O1 (stereo not given in full), which IC50 (P388/ADR) is on record?
**A.** 0.0003 µM

**Q.** And the Recovery [1]?
**A.** 10%

**Q.** What about the T/C (P388 [2]) of the same molecule?
**A.** 262%

**Q.** And the Recovery [3]?
**A.** 74%

**Q.** What about the “Change in Tm” value [4] of the same molecule?
**A.** 8.7

**Q.** What about the Recovery [5] of the same molecule?
**A.** 54%

**Q.** What about the EC50 (L1210 [6]) of the same molecule?
**A.** 0.003 µM

**Q.** What about the EC50 (L1210 [7]) of the same molecule?
**A.** 0.00053 µM

**Q.** For COc1cccc2c1C(=O)c1c(O)c3c(c(O)c1C2=O)C[C@@](O)(C(C)=O)C[C@@H]3OC1CC(NCC(=O)O)C(O)C(C)O1 (stereo not given in full), which “Change in Tm” value [4] is on record?
**A.** 2.2

**Q.** What about the EC50 (L1210 [6]) of the same molecule?
**A.** > 100 µM

**Q.** And the EC50 (L1210 [7])?
**A.** 100 µM

**Q.** And the logD [8]?
**A.** 0.43

**Q.** Which results are given for COCC(C#N)NC1CC(O[C@H]2C[C@](O)(C(=O)CO)Cc3c(O)c4c(c(O)c32)C(=O)c2c(OC)cccc2C4=O)OC(C)C1O (stereo not given in full)?
**A.** Recovery [1]: 58%; IC50 (P388/S [9]): 0.037 µM; Recovery [3]: 28%; Change in Tm [4]: 12.5; Recovery [5]: 29%; EC50 (L1210 [6]): 0.8 µM; EC50 (L1210 [7]): 0.4 µM; logD [8]: 0.92

**Q.** What does the source list for CCOC(=O)CNC1CC(O[C@H]2C[C@](O)(C(C)=O)Cc3c(O)c4c(c(O)c32)C(=O)c2c(OC)cccc2C4=O)OC(C)C1O (stereo not given in full)?
**A.** Change in Tm [4]: 0; EC50 (L1210 [6]): 13 µM; EC50 (L1210 [7]): 11 µM

**Q.** For COCC(C#N)NC1CC(O[C@H]2C[C@](O)(C(C)=O)Cc3c(O)c4c(c(O)c32)C(=O)c2c(OC)cccc2C4=O)OC(C)C1O (stereo not given in full), which “Change in Tm” value [4] is on record?
**A.** 9.4

**Q.** What about the EC50 (L1210 [6]) of the same molecule?
**A.** 0.51 µM

**Q.** And the EC50 (L1210 [7])?
**A.** 0.51 µM

**Q.** And the logD [8]?
**A.** 2.64

**Q.** For CCOC(=O)CCCNC1CC(O[C@H]2C[C@](O)(C(C)=O)Cc3c(O)c4c(c(O)c32)C(=O)c2c(OC)cccc2C4=O)OC(C)C1O (stereo not given in full), which “Change in Tm” value [4] is on record?
**A.** 8.4

**Q.** What about the EC50 (L1210 [6]) of the same molecule?
**A.** 1.3 µM

**Q.** What about the EC50 (L1210 [7]) of the same molecule?
**A.** 0.37 µM

**Q.** What about the logD [8] of the same molecule?
**A.** 2.04

**Q.** For COc1cccc2c1C(=O)c1c(O)c3c(c(O)c1C2=O)C[C@@](O)(C(C)=O)C[C@@H]3OC1CC(N(CC#N)CC(=O)[O-])C(O)C(C)O1.[Na+] (stereo not given in full), which “Change in Tm” value [4] is on record?
**A.** 2.2

**Q.** And the EC50 (L1210 [6])?
**A.** 14 µM

**Q.** And the EC50 (L1210 [7])?
**A.** 5.3 µM

**Q.** And the logD [8]?
**A.** 0.03

**Q.** For COc1cccc2c1C(=O)c1c(O)c3c(c(O)c1C2=O)C[C@@](O)(C(C)=O)C[C@@H]3OC1CC(NCC#N)C(O)C(C)O1 (stereo not given in full), which “Change in Tm” value [4] is on record?
**A.** 11.7

**Q.** What about the EC50 (L1210 [6]) of the same molecule?
**A.** 1.8 µM

**Q.** And the EC50 (L1210 [7])?
**A.** 0.82 µM

**Q.** What about the logD [8] of the same molecule?
**A.** 2.28

**Q.** For COc1cccc2c1C(=O)c1c(O)c3c(c(O)c1C2=O)C[C@@](O)(C(=O)CO)C[C@@H]3OC1CC(NCC#N)C(O)C(C)O1 (stereo not given in full), which Recovery [1] is on record?
**A.** 92%

**Q.** What about the IC50 (P388/S [9]) of the same molecule?
**A.** 0.028 µM

**Q.** And the T/C (P388 [10])?
**A.** 148%

**Q.** What about the T/C (P388 [11]) of the same molecule?
**A.** 184%

**Q.** What about the Recovery [3] of the same molecule?
**A.** 82%

**Q.** What about the “Change in Tm” value [4] of the same molecule?
**A.** 13.9

**Q.** What about the Recovery [5] of the same molecule?
**A.** 86%

**Q.** What about the EC50 (L1210 [6]) of the same molecule?
**A.** 1.2 µM

**Q.** And the EC50 (L1210 [7])?
**A.** 0.29 µM

**Q.** What about the logD [8] of the same molecule?
**A.** 1.2

**Q.** Which “Change in Tm” value [4] does the source give for COc1cccc2c1C(=O)c1c(O)c3c(c(O)c1C2=O)C[C@@](O)(C(C)=O)C[C@@H]3OC1CC(NCC(N)=O)C(O)C(C)O1 (stereo not given in full) here?
**A.** 3.5

**Q.** And the EC50 (L1210 [6])?
**A.** 7.5 µM

**Q.** And the EC50 (L1210 [7])?
**A.** 1.7 µM

**Q.** And the logD [8]?
**A.** 1.65

**Q.** Which results are given for CCOC(=O)CN(CC#N)C1CC(O[C@H]2C[C@](O)(C(C)=O)Cc3c(O)c4c(c(O)c32)C(=O)c2c(OC)cccc2C4=O)OC(C)C1O (stereo not given in full)?
**A.** EC50 (L1210 [6]): 7 µM; EC50 (L1210 [7]): 3.5 µM

**Q.** For COc1cccc2c1C(=O)c1c(O)c3c(c(O)c1C2=O)C[C@@](O)(C(C)=O)C[C@@H]3O[C@H]1C[C@H](N)[C@H](O)[C@H](C)O1 [DAUNORUBICIN], which “Change in Tm” value [4] is on record?
**A.** 10.5

**Q.** What about the EC50 (L1210 [6]) of the same molecule?
**A.** 0.66 µM

**Q.** And the EC50 (L1210 [7])?
**A.** 0.33 µM

**Q.** Which IC50 (P388/ADR) does the source give for COc1cccc2c1C(=O)c1c(O)c3c(c(O)c1C2=O)C[C@@](O)(C(=O)CO)C[C@@H]3O[C@H]1C[C@H](N)[C@H](O)[C@H](C)O1 [DOXORUBICIN] here?
**A.** 8.2 µM

**Q.** And the IC50 (P388/S [12])?
**A.** 0.068 µM

**Q.** And the T/C (P388 [10])?
**A.** 160%

**Q.** What about the “Change in Tm” value [4] of the same molecule?
**A.** 12.8

**Q.** And the T/C (P388 [13])?
**A.** 252%

**Q.** And the EC50 (L1210 [6])?
**A.** 1.6 µM

**Q.** And the EC50 (L1210 [7])?
**A.** 0.58 µM
